ChEMBL document CHEMBL1141765, “Alkaloids from Alangium javanicum and Alangium grisolleoides that mediate Cu2+-dependent DNA strand scission” (J Nat Prod, 2005)
“And” between values parts separate entries of the source, which are not always exact repeats. Equal values may be shown once.

Legend:
[1] = test system: Escherichia coli; experiment: Induction of DNA strand scission activity against Escherichia coli pBR322 assessed as form 2 DNA levels at 50 uM after 60 mins by electrophoresis in presence of 20 uM Cu2+; type: functional
In short: (§1)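 Supercoiled pBR322 plasmid DNA (500 ng) was incubated with compound, with or without 20 µM Cu2+, in 10 mM Tris-HCl, pH 8.0. Compound came from DMSO, final DMSO ≤5%. Incubation was 37 °C for 60 min. Blank (DNA only) and Cu2+-only controls were included. Samples were run on 1.0% agarose gels with ethidium bromide in TBE, pH 8.3. Form I→Form II conversion was quantified by gel densitometry.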

[2] = test system: Escherichia coli; experiment: Induction of DNA strand scission activity against Escherichia coli pSP64 assessed as form 2 DNA levels at 10 uM after 2 hrs by electrophoresis in presence of equimolar amount of Cu2+
[3] = test system: Escherichia coli; experiment: Induction of DNA strand scission activity against Escherichia coli pBR322 assessed as form 2 DNA levels at 200 uM after 60 mins by electrophoresis in absence of 20 uM Cu2+; type: functional; in short: as §1
[4] = test system: Escherichia coli; experiment: Induction of DNA strand scission activity against Escherichia coli pBR322 assessed as form 2 DNA levels at 25 uM after 60 mins by electrophoresis in presence of 20 uM Cu2+; type: functional; in short: as §1
[5] = test system: Escherichia coli; experiment: Induction of DNA strand scission activity against Escherichia coli pBR322 assessed as form 2 DNA levels at 100 uM after 60 mins by electrophoresis in presence of 20 uM Cu2+; type: functional; in short: as §1
[6] = test system: Escherichia coli; experiment: Induction of DNA strand scission activity against Escherichia coli pBR322 assessed as form 2 DNA levels at 200 uM after 60 mins by electrophoresis in presence of 20 uM Cu2+; type: functional; in short: as §1
[7] = test system: Escherichia coli; experiment: Induction of DNA strand scission activity against Escherichia coli pSP64 assessed as form 2 DNA levels at 100 uM after 2 hrs by electrophoresis in presence of equimolar amount of Cu2+
[8] = test system: Escherichia coli; experiment: Induction of DNA strand scission activity against Escherichia coli pBR322 assessed as form 2 DNA levels at 10 uM after 60 mins by electrophoresis in presence of 20 uM Cu2+; type: functional; in short: as §1
[9] = test system: Escherichia coli; experiment: Induction of DNA strand scission activity against Escherichia coli pSP64 assessed as form 2 DNA levels at 200 uM after 2 hrs by electrophoresis in presence of equimolar amount of Cu2+
[10] = test system: Escherichia coli; experiment: Induction of DNA strand scission activity against Escherichia coli pBR322 assessed as form 2 DNA levels at 500 uM after 60 mins by electrophoresis in presence of 20 uM Cu2+; type: functional; in short: as §1
[11] = test system: Escherichia coli; experiment: Induction of DNA strand scission activity against Escherichia coli pBR322 assessed as form 2 DNA levels at 500 uM after 60 mins by electrophoresis in absence of 20 uM Cu2+; type: functional; in short: as §1

Row | Structure (SMILES) | Activity [1] [%] | Activity [2] [%] | Activity [3] [%] | Activity [4] [%] | Activity [5] [%] | Activity [6] [%] | Activity [7] | Activity [8] [%] | Activity [9] | Activity [10] [%] | Activity [11] [%]
1 | C=C[C@H]1[C@H](O[C@@H]2O[C@H](CO)[C@@H](O)[C@H](O)[C@H]2O)OC=C2C(=O)N3CC[C@@]4(C(=O)Nc5ccccc54)[C@H]3C[C@H]21 | 20 | 0 | 3 | 16 | 29 | 58 | 28% and 16% | 10 | 43% and 35% |  | 
2 | C=C[C@H]1[C@H](O[C@@H]2O[C@H](CO)[C@@H](O)[C@H](O)[C@H]2O)OC=C2C(=O)N3CCc4cc(OC)c(O)cc4[C@H]3C[C@H]21 | 18 |  |  |  | 25 | 30 |  | 14 |  | 42 | 3
3 | C=C[C@H]1[C@H](O[C@@H]2O[C@H](CO)[C@@H](O)[C@H](O)[C@H]2O)OC=C2C(=O)N3CC[C@]4(C(=O)Nc5ccccc54)[C@H]3C[C@H]21 |  | 0 |  |  |  |  | 5% |  | 7% |  | 
